Reference: ChEMBL document CHEMBL5356968, “Miconazole-like Scaffold is a Promising Lead for Naegleria fowleri-Specific CYP51 Inhibitors” (J Med Chem, 2023)

Tests used:
[1] = tested on: Naegleria fowleri; experiment: Antiprotozoal activity against Naegleria fowleri European KUL assessed as inhibition of parasite growth at 10 uM incubated for 48 hrs by CellTiter-Glo luminescent cell viability assay relative to control; type: functional
Outline: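 Axenic N. fowleri KUL trophozoites from log-phase culture in Nelson's medium with 10% FBS at 37 °C. Primary screen run in duplicate at 10 μM, 2,500 amoebae/well in 384-well format. Plates incubated 48 h at 37 °C, then viability read by CellTiter-Glo luminescence. BSL-2 handling.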

[2] = Drug concentration in C57BL/6 mouse brain at 40 mg/kg, ip measured after 1 hrs by HPLC-ESI-MS/MS analysis; type: ADME, organism-based; settings: read-out: Drug uptake
[3] = Drug concentration in C57BL/6 mouse plasma at 40 mg/kg, ip measured after 1 hrs by HPLC-ESI-MS/MS analysis; type: ADME, organism-based
[4] = tested on: Naegleria fowleri; experiment: Antiprotozoal activity against Naegleria fowleri European KUL assessed as inhibition of parasite growth incubated for 48 hrs by CellTiter-Glo luminescent cell viability assay; type: functional, organism-based
[5] = tested on: Naegleria fowleri; experiment: Antiprotozoal activity against Naegleria fowleri; type: functional, organism-based
Outline: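 N. fowleri European KUL trophozoites, axenic in Nelson's medium + 10% FBS at 37 °C, harvested in log phase. Single-point screen at 10 μM in duplicate (2,500 amoebae/well). Dose–response in triplicate, serial dilution 50 to 0.39 μM (10,000 amoebae/well). 48 h at 37 °C; viability by CellTiter-Glo luminescence.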

SMILES	inhibition at 10 µM [1] [%]	other results
O=C(OC(Cn1ccnc1)c1ccccc1)c1cccc(C(F)(F)F)c1 (stereo not given)	≥ 50	–
COc1ccc(CC(c2ccc(OC)cc2)n2ccnc2)cc1 (stereo not given)	≥ 50	–
COc1ccc(C(Cc2ccc(Cl)cc2)n2ccnc2)cc1 (stereo not given)	≥ 50	–
Clc1ccc(-n2ccc(C(c3ccccc3)n3ccnc3)c2)cc1 (stereo not given)	≥ 50	–
O=C(Nc1ccc(N2CCN(c3ccc(Cl)cc3)CC2)cc1)OC(Cn1ccnc1)c1ccc(F)cc1 (stereo not given)	≥ 50	–
Clc1ccc(C(c2ccn(-c3ccc(Cl)cc3)c2)n2ccnc2)cc1 (stereo not given)	≥ 50	–
Fc1ccc([C@@H](Cn2ccnc2)OCc2cc(Cl)cc(Cl)c2)cc1	–	concentration at 1 h [2]: 232 ng/g; concentration at 1 h [3]: 0.656 µg/mL
FC(F)(F)c1cccc(CO[C@H](Cn2ccnc2)c2ccc(Cl)cc2Cl)c1	–	concentration at 1 h [3]: 0.037 µg/mL
CC(C)c1cccc(NC(=O)OC(Cn2ccnc2)c2ccccc2)c1 (stereo not given)	≥ 50	–
COc1ccc(C(Cc2ccc(-n3cccc3)cc2)n2ccnc2)cc1 (stereo not given)	≥ 50	–
O=C(OC(Cn1ccnc1)c1ccc(F)cc1)c1cccc(C(F)(F)F)c1 (racemic)	≥ 50	–
OC(Cn1cncn1)(Cn1cncn1)c1ccc(F)cc1F [FLUCONAZOLE]	–	EC50 [4]: 13.9 µM
CCC(C)n1ncn(-c2ccc(N3CCN(c4ccc(OCC5COC(Cn6cncn6)(c6ccc(Cl)cc6Cl)O5)cc4)CC3)cc2)c1=O (stereo not given) [ITRACONAZOLE]	–	EC50 [5]: ≤ 10 µM
CC[C@@H]([C@H](C)O)n1ncn(-c2ccc(N3CCN(c4ccc(OC[C@@H]5CO[C@@](Cn6cncn6)(c6ccc(F)cc6F)C5)cc4)CC3)cc2)c1=O [POSACONAZOLE]	–	EC50 [5]: ≤ 10 µM
